Only some compounds are listed: those with a hit (about 3.3% of all), similar ones and a draw of the others.
SENP8 block-1: human SENP8 protease inhibitors, primary screen, biochemical, fluorescence, Nedd8 protein substrate, uHTS; actives 0.64% (n = 360,000); AID 602440, 2012; Sentrin-specific protease 8 (Homo sapiens), Q96LD8; inhibition, % at 20 µM; recombinant SENP8; in the data active means inhibition mostly above about 40%, no sharp cut-off; inactive means mostly below about 27%
SENP6 inh: SENP6 protease inhibitors, primary screen, biochemical, luminescence, uHTS. inhibition, % at 10 µM. Sentrin-specific protease 6 (Homo sapiens), Q9GZR1. actives 1.8% (n = 330,000). AID 2599, 2010. Recombinant SENP6 catalytic domain, aminoluciferin luminescence;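 active means inhibition above about 50% at the single tested dose, limit read from the data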;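 further: plate controls were DMSO wells with enzyme for no effect and DMSO wells lacking enzyme for full effect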
SENP1 FRET inh: human SENP1 catalytic domain inhibitors, primary screen, biochemical, FRET, uHTS | inhibition, % at 10 µM | Sentrin-specific protease 1 (Homo sapiens), Q9P0U3 | recombinant SENP1 catalytic domain, CyPet-SUMO1-YPet FRET cleavage | actives 0.21% (n = 360,000);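 active means inhibition at least 30% at 10 µM, raw YFP signal under a set limit, fluorescence ratio 0.5 to 1.5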;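 further: 0% = enzyme with DMSO and 100% = no enzyme wells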
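Test system: hSENP1 catalytic domain, recombinant; Amount: 20 pM final SENP1 enzyme; Medium: Tris pH 8 buffer plus EDTA, NaCl, BME, BSA, NP40, catalase; Schedule: 50 min enzyme reaction, room temperature, light-protected; Technique: FRET fluorescence in CFP and YFP emission channels; Controls: no-enzyme wells low, DMSO-plus-enzyme wells high control.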
SENP7 inh: SENP7 protease inhibitors, primary screen, biochemical, luminescence, uHTS | recombinant SENP7, Z-RLRGG-aminoluciferin luminescence, 40 min | inhibition, % at 5 µM | actives 1.5% (n = 330,000) | AID 434973, 2010;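 active means inhibition above about 50% at the single test dose, limit read from the data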;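 further: plate controls were DMSO with enzyme for no effect and no enzyme buffer wells for full effect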
SENP8 block-2: SENP8 protease inhibitors, primary screen, biochemical, luminescence; AID 2540, 2010; Sentrin-specific protease 8 (Homo sapiens), Q96LD8; inhibition, % at 10 µM; actives 1.2% (n = 330,000); purified SENP8, Z-RLRGG-aminoluciferin cleavage; in the data active means inhibition above about 50%
CendR NRP1 mod: modulators of CendR peptide binding to NRP-1, primary screen, biochemical, fluorescence polarization, uHTS. Neuropilin-1 (Homo sapiens), O14786. FAM-RPARPAR peptide binding to NRP-1. inhibition, % at 25 µM. actives 0.85% (n = 360,000);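 active means inhibition or corrected inhibition above about 18%, plus a signal ratio from 0.5 to 1.5, limit read from the data, passing the limit was not always enough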
SENP1 conf: human SENP1 catalytic domain inhibitors, confirmation, biochemical, FRET endpoint, single concentration; recombinant SENP1, CyPet-SUMO1-YPet FRET cleavage; shares compounds with SENP1 FRET inh; inhibition, % at 10 µM; actives 34% (n = 520); in the data active means inhibition mostly above about 35%, no sharp cut-off; inactive means mostly below about 32%;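 further: 0% = enzyme with DMSO and 100% = no enzyme control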
SENP1 kinetic: human SENP1 catalytic domain inhibitors, confirmation, biochemical, kinetic FRET, single concentration; shares compounds with SENP1 FRET inh; recombinant SENP1, CyPet-SUMO1-YPet FRET kinetic cleavage; inhibition, % at 10 µM; actives 26% (n = 520); in the data active means inhibition mostly above about 32%, no sharp cut-off; inactive means mostly below about 29%;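 further: 0% = DMSO with enzyme and 100% = no enzyme substrate only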
Numbers without * were called inactive; . = no result given.

SMILES	SENP8 block-1	SENP6 inh	SENP1 FRET inh	SENP7 inh	SENP8 block-2	CendR NRP1 mod	SENP1 conf	SENP1 kinetic
COc1cccc(C2CC(C(F)(F)F)n3nc(C(=O)Nc4c(C)n(C)n(-c5ccccc5)c4=O)cc3N2)c1 (configuration not stated)	6.6	-4.7	27.0*	6.5	6.2	7.3	12.6	7.3
CC1=CC(=O)C=C/C1=C(/c1ccc(O)cc1C)c1ccccc1S(=O)(=O)O	15.8	-14.5	35.9*	-10.0	-6.0	-7.1	18.3	16.5
CCN(CC)c1ccc(N=C2C=CC(=O)C=C2NC(C)=O)cc1	27.8	.	66.3*	.	.	4.6	14.1	12.4
O=C(COc1ccc(Br)cc1)N1CCN(c2ncccn2)CC1	-14.9	8.2	-1.4	-2.0	-1.7	-2.9	.	.
Cc1cccc(-c2c3c(=O)n(C)c(=O)n(C)c3c3cccnn23)c1	15.2	19.3	61.8*	-0.8	4.9	-23.3	30.3*	28.3
Cc1ccnc(NC(=O)CCC(=O)c2cc(C)sc2C)c1	4.7	-6.8	38.2*	-11.0	-4.2	-97.8	15.2	12.8
COC(=O)[C@@]12C[C@@H](CC(=O)NCc3cccs3)C(=O)N(Cc3ccco3)C1=CCC(C)(C)C2	13.9	.	2.4	.	.	-3.3	.	.
O=C(CCc1nnc(-c2ccccc2)o1)NCC1CCN(C2CCCC2)CC1	9.4	-11.1	50.2*	-0.8	-5.3	1.3	-3.6	3.4
CC(=O)Nc1cccc(OCC(=O)Nc2ccccc2)c1	14.8	36.4	1.9	17.5	-14.6	-5.7	.	.
COc1ccccc1Nc1ccc([N+](=O)[O-])cc1N	26.0	7.9	49.4*	-3.3	6.0	-24.4	29.4	17.1
Cc1cc(C(=O)NCc2ccccc2F)c2ccccc2n1	-12.0	-1.0	42.9*	-3.6	-9.9	-23.0	50.9*	40.6*
O=C(Oc1ccc[nH]c1=O)c1ccccc1	12.8	.	2.3	.	.	8.0	.	.
COCC(=O)N(C)C[C@@H]1Oc2ncc(Br)cc2C(=O)N([C@@H](C)CO)C[C@H]1C	-11.0	.	1.3	.	.	1.4	.	.
Nc1cc2c([N+](=O)[O-])cccc2o1	22.9	-7.3	63.0*	4.8	5.7	-42.2	31.2	17.3
Cc1cc(O)ccc1N1C(=O)c2cccc3cc([N+](=O)[O-])cc(c23)C1=O	8.4	6.6	35.7*	5.2	0.3	7.7	13.3	6.4
Cc1cn([C@H]2C[C@H](O)[C@@H](/C=C/C(=O)NCCC(c3ccccc3)c3ccccc3)O2)c(=O)[nH]c1=O	7.9	.	1.2	.	.	3.8	.	.
Cc1cccc(-n2c(SCc3cc(=O)n4ccsc4n3)nc3ccccc32)c1	-70.6	-5.9	31.4*	-2.5	-1.7	-19.9	39.8*	28.3
CCOC(=O)[C@]12CCCC=C1N(Cc1ccco1)C(=O)[C@H](CC(=O)N1CCOCC1)C2	8.6	.	-0.6	.	.	-7.0	.	.
O=C(N/N=C/C(Br)=C/c1ccccc1)c1ccccc1[N+](=O)[O-]	7.3	11.0	4.3	2.8	-1.9	-18.1	.	.
O=C1c2cccc3cc([N+](=O)[O-])cc(c23)C(=O)N1c1ccccc1O	17.9	1.2	39.8*	-2.5	0.1	-6.1	17.5	10.3
CCN(CC(=O)Nc1ccc2c(c1)OCCO2)C(=O)COc1ccc(C(C)=O)cc1	14.0	.	2.3	.	.	5.6	.	.
CCOC(=O)C1CCN(Cc2ccc(OC)c(OCc3ccccc3)c2)CC1	31.2	-26.1	0.0	-99.3	-6.1	4.3	.	.
CN(CC(=O)Nc1cccc(Cl)c1)S(=O)(=O)/C=C/c1ccccc1	16.2	.	3.4	.	.	9.4	.	.
CCCC(=O)Nc1ccc2oc(-c3ccncc3)nc2c1	21.8	-15.4	10.4	-7.7	-9.7	-27.0	.	.
O=C(O)CC1c2ccccc2CCN1S(=O)(=O)c1ccccc1 (configuration not stated)	18.0	-2.9	-0.7	3.0	-1.4	4.6	.	.
SMILES	SENP8 block-1	SENP6 inh	SENP1 FRET inh	SENP7 inh	SENP8 block-2	CendR NRP1 mod	SENP1 conf	SENP1 kinetic
CCOC(=O)CSc1nc2cccnc2n1C	2.6	-2.0	3.2	-5.9	-11.9	0.0	.	.
Cc1ccc(C(=O)Nc2ccccc2[N+](=O)[O-])cc1S(=O)(=O)N1CCOCC1	8.1	-1.9	1.7	4.4	-4.5	11.1	.	.
CC(C)CN1C(=O)CSCC1(C)C(=O)NCc1ccccc1 (configuration not stated)	22.3	.	-1.4	.	.	7.7	.	.
CN1/C(=C/C=C(C#N)C#N)C=Cc2ccccc21	22.3	-14.6	97.0*	11.1	-1.2	139.8	8.7	8.7
CCCC(=O)Nc1cccc(NC(=O)c2ccc3c(c2)OCCO3)c1	9.0	-1.6	2.1	-6.7	13.9	6.5	.	.
NC(=O)c1sc2nc3c(cc2c1N)CCC3	-402.4	9.4	-10.8	11.1	-8.6	5.2	.	.
Nc1cccc2c1C(=O)c1ccc(Cl)cc1C2=O	36.3	.	30.1*	.	.	-48.7	33.0	16.1
CCOC(=O)/C(C#N)=C/C=C1\C=Cc2ccccc2N1CC	24.8	-20.7	51.6*	-2.1	7.4	-18.2	71.2*	39.0*
Cc1ccc(NS(=O)(=O)c2cccc(C(=O)NCC(c3ccc(F)cc3)N3CCOCC3)c2)cc1 (configuration not stated)	-2.8	2.8	2.5	-2.5	1.5	3.5	.	.
CCOC(=O)c1c(C#N)c(SCC(=O)Nc2ccc(OC)cc2)nc2c1CN(CC)CC2	-2.2	9.7	40.2*	1.3	3.9	2.6	20.2	11.1
CC(C)CCN(C(=O)C1=COCCO1)c1c(N)n(Cc2ccccc2)c(=O)[nH]c1=O	-18.8	-3.3	33.7*	-3.1	-8.1	-6.3	9.3	6.0
CC(=O)c1cccc(NC(=O)c2ccc3c(c2)OCO3)c1	16.6	11.7	-0.3	17.4	-15.1	12.0	.	.
O=C(c1cc2ncc(CCCl)cn2n1)N1CCCCCC1	-25.7	-7.4	-0.1	-5.5	-9.2	-1.9	.	.
CCOC(=O)N1CCN(S(=O)(=O)c2ccc(C(=O)NNc3nc4c(C)cccc4s3)cc2)CC1	-12.8	1.4	35.3*	3.6	-1.0	-14.9	25.2	41.8*
Cc1cc(C(=O)NCc2ccc(F)cc2)c2ccccc2n1	-50.2	-29.6	-0.4	5.8	4.7	-0.3	.	.
